The nature of series [1]: photophysical properties. Format: physicochemical. An outline of the steps: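 Samples are prepared at 20 μM. Dye–inhibitor conjugate spectra are recorded in 1% DMSO/PBS, pH 7.4, at 25 °C with excitation at 405 nm. Tabulated dye entries are excited at their λmax. Absorption maximum, molar absorptivity, emission maximum and fluorescence quantum yield are reported.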
A short description of series [2]: solubility. It counts as physicochemical. To be noted: variety of solvents.
For series [3], the system named is HeLa cells. The series is described as follows: cell-based assay for bipolar spindle assembly / mitotic arrest. On the set-up: species or system human. To be noted: 4 h; for spindle morphology: HeLa cells, fixed, anti-tubulin antibodies; for EC50: Homo sapiens, HeLa, read-out: EC50 for mitotic arrest in cell-based assay. An outline of the steps: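 HeLa cells are incubated for 4 h with the test compound, alongside an untreated control. They are then fixed and probed with anti-tubulin antibodies, with DNA counterstained. Spindle organization (bipolar vs. monopolar spindle formation) is assessed by fluorescence microscopy.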

The subject of series [4] is HeLa cells. The series is described as follows: membrane permeability and localization of free dyes, live-cell imaging. To be noted: living HeLa cells, 20 μM, 60 minutes, with AlexaFluor546-BSA endocytosis marker. Format: cell-based, human. In outline:
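Live HeLa cells are incubated for 1 h in 20 μM test dye, with 100 μg/mL AlexaFluor546-labeled BSA as a fluid-phase endocytosis marker. Cells are washed free of dye and imaged live by epifluorescence microscopy using a custom filter set matched to 395/500 excitation/emission. Merged images are used to compare dye distribution with marker-containing endosomal vesicles.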

Series [5] concerns HeLa cells. Kind of series: toxicity / cell viability of dye-treated cells. It counts as cell-based, human. To be noted: cells treated for up to 6 h with 100 μM dye.
The target of series [6] is T1, purified human KSP motor domain (Homo sapiens, UniProt P52732).
T1 sequence (P52732 18-359 limits assumed): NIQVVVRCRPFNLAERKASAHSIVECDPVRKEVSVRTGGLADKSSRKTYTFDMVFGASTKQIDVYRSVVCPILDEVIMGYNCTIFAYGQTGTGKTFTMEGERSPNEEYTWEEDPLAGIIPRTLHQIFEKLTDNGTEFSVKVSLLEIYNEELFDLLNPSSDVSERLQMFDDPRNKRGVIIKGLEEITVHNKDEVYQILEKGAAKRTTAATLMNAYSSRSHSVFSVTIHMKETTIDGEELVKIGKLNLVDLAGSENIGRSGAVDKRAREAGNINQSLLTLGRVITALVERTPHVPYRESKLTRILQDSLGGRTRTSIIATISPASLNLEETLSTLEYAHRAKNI
Kind of series: in vitro biochemical assay for microtubule-stimulated KSP ATPase activity.

Where [7] appears, read: MeOH, 20 μM sample, excited at λmax.
Where [8] appears, read: 1%DMSO/PBS pH 7.4, 20 μM sample.
[9] abbreviates: conjugates, 20 μM in 1% DMSO/PBS, pH 7.4 at 25 °C.
Setting [10] is: conjugates, 20 μM in 1% DMSO/PBS, pH 7.4 at 25 °C, excited at 405 nm.

14 molecules from PMC3244355 (Journal of the American Chemical Society, 2011) can be followed below.

As for “6-Bromo-3,3-difluoro-2-(4-(thiophen-2-yl)benzylidene)-2,3-dihydro-[1,2,4,3]triazaborolo[4,5-a]pyridin-2-ium-3-uide [Compound 8]”, in series [1] (MeOH, 20 μM sample), the Φf was 0.71, the ε was 26 600 M^−1cm^−1 and the λmax is listed as 490 nm. Also, the λemi in series [1] (setting [7]) came out at 562 nm.
Consider `F[B-]1(F)N2C=CC=CC2=N[N+]1=Cc1ccc(-c2cccs2)cc1` [Compound 2, 3,3-Difluoro-2-(4-(thiophen-2-yl)benzylidene)-2,3-dihydro-[1,2,4,3]triazaborolo[4,5-a]pyridine-2-ium-3-uide], for which, in series [1] (MeOH, 20 μM sample), the Φf turned out to be 0.75, the ε is 28 800 M^−1cm^−1 and the λmax was 472 nm. Further, the λemi in series [1] (setting [7]) was 551 nm.
On the same counts, the results for `F[B-]1(F)N2C=C(Cl)C=CC2=N[N+]1=Cc1ccc(-c2cccs2)cc1` [Compound 4] are 0.69, 26 800 M^−1cm^−1, 491 nm and 563 nm.
Consider `F[B-]1(F)N2C=C(Br)C=CC2=N[N+]1=Cc1ccc(-c2cccs2)cc1` [Compound 6, 6-Bromo-3,3-difluoro-2-(4-(thiophen-2-yl)benzylidene)-2,3-dihydro-[1,2,4,3]triazaborolo[4,5-a]pyridin-2-ium-3-uide], for which, in series [1] (MeOH, 20 μM sample), the Φf was 0.95, the ε is listed as 32 900 M^−1cm^−1 and the λmax is recorded as 482 nm. This molecule also showed a λemi in series [1] (setting [7]) of 562 nm.
On to `F[B-]1(F)N2C=C(Br)C=CC2=N[N+]1=Cc1ccccc1` [Compound 10, 2-Benzylidene-6-bromo-3,3-difluoro-2,3-dihydro-[1,2,4,3]triazaborolo[4,5-a]pyridin-2-ium-3-uide], for which, in series [1] (MeOH, 20 μM sample), the Φf is listed as 0.31, the ε is 22 600 M^−1cm^−1 and the λmax is listed as 471 nm. The molecule further displayed a λemi in series [1] (setting [7]) of 539 nm.
In the case of `F[B-]1(F)N2C=C(n3cc(-c4ccccc4)nn3)C=CC2=N[N+]1=Cc1ccc(-c2cccs2)cc1` [Compound 12, 3,3-Difluoro-6-(4-phenyl-1H-1,2,3-triazol-1-yl)-2-(4-(thiophen-2-yl)benzylidene)-2,3-dihydro-[1,2,4,3]triazaborolo[4,5-a]pyridin-2-ium-3-uide], in series [1] (MeOH, 20 μM sample), the Φf was 0.37, the ε is 33 800 M^−1cm^−1 and the λmax is given as 491 nm. Further, in series [1] (setting [7]), the λemi is 572 nm.
On the same counts, the results for `C#CC1=CN2C(=N[N+](=Cc3ccc(-c4cccs4)cc3)[B-]2(F)F)C=C1` [Compound 14, 6-Ethynyl-3,3-difluoro-2-(4-(thiophen-2-yl)benzylidene)-2,3-dihydro-[1,2,4,3]triazaborolo[4,5-a]pyridin-2-ium-3-uide] are 0.38, 36 700 M^−1cm^−1, 481 nm and 572 nm.
Consider `CC(C)=[N+]1N=C2C=CC(I)=CN2[B-]1(F)F` [Compound 18, 3,3-Difluoro-6-iodo-2-(propan-2-ylidene)-2,3-dihydro-[1,2,4,3]triazaborolo[4,5-a]pyridin-2-ium-3-uide], for which, in series [1] (MeOH, 20 μM sample), the Φf is recorded as 0.20, the ε is 8 300 M^−1cm^−1 and the λmax is given as 400 nm. Also, the λemi in series [1] (setting [7]) is 496 nm. Further, the solubility in solvents entry in series [2] is listed as “soluble in a variety of solvents”.
In the case of `COc1ccc(C(SC[C@H](N)C(=O)O)(c2ccccc2)c2ccccc2)cc1` [Compound 19, reference compound], in series [3], the spindle morphology entry is recorded as “dose-dependent formation of monopolar spindles”.
`CO[B-]1(OC)N2C=C(Br)C=CC2=N[N+]1=C(C)C` [Compound 21, 6-Bromo-3,3-dimethoxy-2-(propan-2-ylidene)-2,3-dihydro-[1,2,4,3]triazaborolo[4,5-a]pyridin-2-ium-3-uide]: the Φf in series [1] (setting [8]) came out at 0.16; in series [1] (Acetone, 20 μM sample), 0.23; in series [1] (CH2Cl2, 20 μM sample), 0.20; in series [1] (MeOH, 20 μM sample) it was 0.21; in series [1] (Toluene, 20 μM sample), 0.51. The ε is on record as 12 300 M^−1cm^−1 in series [1] (setting [8]); 10 800 M^−1cm^−1 in series [1] (Acetone, 20 μM sample); 11 200 M^−1cm^−1 in series [1] (CH2Cl2, 20 μM sample); 12 000 M^−1cm^−1 in series [1] (MeOH, 20 μM sample); 10 600 M^−1cm^−1 in series [1] (Toluene, 20 μM sample). In addition, the λmax is reported as 404 nm in series [1] (setting [8]); 407 nm in series [1] (Acetone, 20 μM sample); 406 nm in series [1] (CH2Cl2, 20 μM sample); 403 nm in series [1] (MeOH, 20 μM sample); 410 nm in series [1] (Toluene, 20 μM sample). The λemi in series [1] (1%DMSO/PBS pH 7.4, 20 μM sample, excited at λmax) was 492 nm; in series [1] (Acetone, 20 μM sample, excited at λmax) it was 504 nm; in series [1] (CH2Cl2, 20 μM sample, excited at λmax), 497 nm; in series [1] (setting [7]), 492 nm; in series [1] (Toluene, 20 μM sample, excited at λmax), 501 nm. Besides, the cell membrane permeability entry in series [4] is on record as “membrane permeable”. The “toxicity / effects on cell viability” value in series [5] is given as “no toxicity”. In series [2], the solubility in solvents entry is on record as “soluble in a variety of solvents”.
With `CO[B-]1(OC)N2C=C(I)C=CC2=N[N+]1=C(C)C` [Compound 22, 6-Iodo-3,3-dimethoxy-2-(propan-2-ylidene)-2,3-dihydro[1,2,4,3]triazaborolo[4,5-a]pyridin-2-ium-3-uide], in series [1] (MeOH, 20 μM sample), the Φf came to 0.21, the ε is 9 400 M^−1cm^−1 and the λmax came to 400 nm. For the same molecule, the λemi in series [1] (setting [7]) was 476 nm. In series [2], the solubility in solvents entry is “soluble in a variety of solvents”.
In turn, `COc1ccc(C(SCC(N)C(=O)NCCC#CC2=CN3C(=N[N+](=C(C)C)[B-]3(F)F)C=C2)(c2ccccc2)c2ccccc2)cc1` (stereo not drawn) [Compound 25, 6-(4-(2-Amino-3-((4-methoxyphenyl)diphenylmethylthio)propanamido)but-1-ynyl)-3,3-difluoro-2-(propan-2-ylidene)-2,3-dihydro-[1,2,4,3]triazaborolo[4,5-a]pyridin-2-ium-3-uide] displayed an IC50 in series [6] of 850 nM. Moreover, in series [3], the spindle morphology entry was “dose-dependent formation of monopolar spindles” and the EC50 amounted to 1130 nM. In series [1] (setting [9]), the ε is 9 900 and the λmax is reported as 400 nm. Moreover, in series [1] (setting [10]), the Φf is given as 0.31 and the λemi is 489 nm.
For the molecule `COc1ccc(C(SCC(N)C(=O)NCCC#CC2=CN3C(=N[N+](=C(C)C)[B-]3(OC)OC)C=C2)(c2ccccc2)c2ccccc2)cc1` (stereo not drawn) [Compound 26, 6-(4-(2-Amino-3-((4-methoxyphenyl)diphenylmethylthio)propanamido)-but-1-ynyl)-3,3-dimethoxy-2-(propan-2-ylidene)-2,3-dihydro-[1,2,4,3]triazaborolo[4,5-a]pyridin-2-ium-3-uide], in series [6], the IC50 is 600 nM. Besides, in series [3], the spindle morphology result is “dose-dependent formation of monopolar spindles” and the EC50 was determined as 1030 nM. For the same molecule, in series [1] (setting [9]), the ε is 12 900 and the λmax is reported as 400 nm. Further, in series [1] (setting [10]), the Φf turned out to be 0.29 and the λemi came to 486 nm.
The molecule `COc1ccc(C(SCC(N)C(=O)NCCOCCN)(c2ccccc2)c2ccccc2)cc1` (stereo not drawn) [Compound 27, 2-Amino-N-(2-(2-aminoethoxy)ethyl)-3-((4-methoxyphenyl)diphenylmethylthio)propanamide] showed an IC50 in series [6] of 750 nM. Besides, the EC50 in series [3] worked out at 580 nM.
